Reference: ChEMBL document CHEMBL1134607, “Synthesis and structure-activity relationships of a new model of arylpiperazines. Study of the 5-HT(1a)/alpha(1)-adrenergic receptor affinity by classical hansch analysis, artificial neural networks, and computational simulation of ligand recognition” (J Med Chem, 2001)

What was measured:
[1] = biological target: T1, Adrenergic receptor alpha-1 (Rattus norvegicus, UniProt P15823+P23944+P43140); assay: In vitro binding affinity towards alpha-1 adrenergic receptor in rat cerebral cortex membranes; format: cell membranes, Membrane
T1 sequence (P15823 whole entry): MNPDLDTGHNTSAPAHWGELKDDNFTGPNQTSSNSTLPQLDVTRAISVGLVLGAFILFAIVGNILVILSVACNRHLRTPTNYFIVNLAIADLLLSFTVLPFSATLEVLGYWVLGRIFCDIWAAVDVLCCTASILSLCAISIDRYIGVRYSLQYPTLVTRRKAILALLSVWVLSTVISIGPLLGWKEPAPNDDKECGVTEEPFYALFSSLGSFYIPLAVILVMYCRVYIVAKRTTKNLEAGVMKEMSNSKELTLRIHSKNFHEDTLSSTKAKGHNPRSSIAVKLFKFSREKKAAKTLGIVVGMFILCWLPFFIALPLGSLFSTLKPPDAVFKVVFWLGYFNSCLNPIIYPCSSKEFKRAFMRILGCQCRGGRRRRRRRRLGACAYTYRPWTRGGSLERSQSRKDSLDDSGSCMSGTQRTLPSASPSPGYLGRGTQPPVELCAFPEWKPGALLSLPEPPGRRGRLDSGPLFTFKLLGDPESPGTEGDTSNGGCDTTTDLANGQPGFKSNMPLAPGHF
T1 sequence (P23944 whole entry): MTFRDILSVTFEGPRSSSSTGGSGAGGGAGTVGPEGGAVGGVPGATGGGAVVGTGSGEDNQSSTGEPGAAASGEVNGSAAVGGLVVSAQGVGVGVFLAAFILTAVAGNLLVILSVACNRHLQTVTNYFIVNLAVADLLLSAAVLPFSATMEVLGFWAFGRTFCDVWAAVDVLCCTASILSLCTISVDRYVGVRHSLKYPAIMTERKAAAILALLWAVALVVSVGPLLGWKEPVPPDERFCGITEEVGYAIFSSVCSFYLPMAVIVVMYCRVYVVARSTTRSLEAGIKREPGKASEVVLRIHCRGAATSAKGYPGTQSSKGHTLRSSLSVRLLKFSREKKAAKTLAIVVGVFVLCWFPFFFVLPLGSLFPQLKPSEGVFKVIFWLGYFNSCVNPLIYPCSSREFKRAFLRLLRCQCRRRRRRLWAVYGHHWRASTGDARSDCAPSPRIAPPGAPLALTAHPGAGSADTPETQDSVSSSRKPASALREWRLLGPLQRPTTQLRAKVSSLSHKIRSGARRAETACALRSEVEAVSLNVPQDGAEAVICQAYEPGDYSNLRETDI
T1 sequence (P43140 whole entry): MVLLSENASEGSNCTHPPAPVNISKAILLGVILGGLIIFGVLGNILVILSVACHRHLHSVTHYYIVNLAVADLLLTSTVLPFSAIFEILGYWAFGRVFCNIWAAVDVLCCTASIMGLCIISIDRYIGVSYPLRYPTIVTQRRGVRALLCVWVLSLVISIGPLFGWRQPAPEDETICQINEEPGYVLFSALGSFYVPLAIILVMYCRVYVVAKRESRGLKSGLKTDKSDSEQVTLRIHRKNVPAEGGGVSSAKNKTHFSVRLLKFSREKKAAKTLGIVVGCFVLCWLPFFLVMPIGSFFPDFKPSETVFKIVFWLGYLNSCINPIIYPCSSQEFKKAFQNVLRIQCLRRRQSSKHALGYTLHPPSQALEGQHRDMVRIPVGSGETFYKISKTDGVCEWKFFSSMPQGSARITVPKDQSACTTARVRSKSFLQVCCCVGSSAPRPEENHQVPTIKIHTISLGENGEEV
Procedure, shortened: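 Rat cerebral cortex membranes in 50 mM Tris-HCl, 10 mM MgCl2, pH 7.4. About 250 µg protein incubated 30 min at 25 °C with 0.2 nM [3H]prazosin. Nonspecific binding with 10 µM phentolamine. Triplicates, filtration, scintillation counting. Ki by Cheng-Prusoff from iteratively fitted IC50. Prescreen at 10^-6 M, dose-response curves if displacement ≥55%.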

[2] = biological target: T2, 5-hydroxytryptamine receptor 1A (Rattus norvegicus, UniProt P19327); assay: In vitro binding affinity towards 5-hydroxytryptamine 1A receptor in rat cerebral cortex membranes; format: cell membranes, Membrane
T2 sequence (P19327 whole entry): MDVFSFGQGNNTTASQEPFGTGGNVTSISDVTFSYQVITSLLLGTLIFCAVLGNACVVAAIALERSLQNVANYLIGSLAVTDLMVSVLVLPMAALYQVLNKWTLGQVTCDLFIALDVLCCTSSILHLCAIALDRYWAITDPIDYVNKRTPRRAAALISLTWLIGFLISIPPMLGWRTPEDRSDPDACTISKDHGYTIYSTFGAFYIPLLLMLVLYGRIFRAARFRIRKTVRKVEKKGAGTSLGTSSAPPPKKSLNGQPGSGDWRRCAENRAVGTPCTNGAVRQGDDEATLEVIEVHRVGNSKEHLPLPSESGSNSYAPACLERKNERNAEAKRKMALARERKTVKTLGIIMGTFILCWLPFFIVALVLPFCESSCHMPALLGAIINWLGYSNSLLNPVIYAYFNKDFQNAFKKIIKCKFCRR
Procedure, shortened: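 Rat cerebral cortex membranes, washed and preincubated 10 min at 37 °C. About 1 mg protein incubated 15 min at 37 °C with 0.6 nM [3H]8-OH-DPAT in 50 mM Tris-HCl pH 7.4 containing 10 nM clonidine and 30 nM prazosin. Nonspecific binding with 10 µM 5-HT. Triplicates, filtration, scintillation counting. Ki by Cheng-Prusoff from fitted IC50. Prescreen at 10^-6 M, full curves if displacement ≥55%.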

SMILES | Ki [1] | Ki [2]
CCCNC(=O)c1ccccc1N1CCN(CCCCN2C(=O)C3CCCCN3C2=O)CC1 (configuration not stated) | 521 nM | 378 nM
Cc1ccccc1N1CCN(CCCCN2C(=O)C3CCCN3C2=O)CC1 (configuration not stated) | 7 nM | –
CCCNC(=O)c1ccccc1N1CCN(CCCN2C(=O)C3CCCN3C2=O)CC1 (configuration not stated) | 608 nM | 808 nM
CCCOC(=O)c1ccccc1N1CCN(CCCN2C(=O)C3CCCCN3C2=O)CC1 (configuration not stated) | 13 nM | 46 nM
CCS(=O)(=O)Nc1cccc(N2CCN(CCCCN3C(=O)C4CCCN4C3=O)CC2)c1 (configuration not stated) | > 1000 nM | –
COc1ccccc1N1CCN(CCCCN2CC(=O)N3CCCC3C2=O)CC1 (configuration not stated) | 25 nM | 12 nM
CCCCOc1ccccc1N1CCN(CCCCN2C(=O)C3CCCCN3C2=O)CC1 (configuration not stated) | 5 nM | 2.2 nM
Nc1cccc(N2CCN(CCCN3C(=O)C4CCCN4C3=O)CC2)c1 (configuration not stated) | 393 nM | 1180 nM
N#Cc1ccccc1N1CCN(CCCCN2C(=O)C3CCCN3C2=O)CC1 (configuration not stated) | 4.9 nM | 4 nM
N#Cc1ccccc1N1CCN(CCCN2CC(=O)N3CCCC3C2=O)CC1 (configuration not stated) | 17 nM | 27 nM
CCCOC(=O)c1ccccc1N1CCN(CCCCN2C(=O)C3CCCN3C2=O)CC1 (configuration not stated) | 41 nM | 4.8 nM
COc1ccccc1N1CCN(CCCN2CC(=O)N3CCCCC3C2=O)CC1 (configuration not stated) | 29 nM | 143 nM
Cc1ccccc1N1CCN(CCCN2CC(=O)N3CCCC3C2=O)CC1 (configuration not stated) | 17 nM | 48 nM
N#Cc1ccccc1N1CCN(CCCN2C(=O)C3CCCCN3C2=O)CC1 (configuration not stated) | 8.2 nM | 65 nM
CCCCOc1ccccc1N1CCN(CCCCN2CC(=O)N3CCCC3C2=O)CC1 (configuration not stated) | 10.5 nM | 8.7 nM
O=C1C2CCCN2C(=O)N1CCCN1CCN(c2cccc(Br)c2)CC1 (configuration not stated) | 25 nM | 34 nM
CCCCOc1ccccc1N1CCN(CCCN2CC(=O)N3CCCCC3C2=O)CC1 (configuration not stated) | 13 nM | 92 nM
O=C1C2CCCCN2C(=O)N1CCCCN1CCN(c2ccccc2Oc2ccccc2)CC1 (configuration not stated) | 2.4 nM | 0.6 nM
Cc1ccccc1N1CCN(CCCN2C(=O)C3CCCCN3C2=O)CC1 (configuration not stated) | 5.7 nM | 220 nM
CCCCOc1ccccc1N1CCN(CCCN2C(=O)C3CCCN3C2=O)CC1 (configuration not stated) | 6.4 nM | 15 nM
CCCNC(=O)c1ccccc1N1CCN(CCCCN2CC(=O)N3CCCC3C2=O)CC1 (configuration not stated) | 1354 nM | 1230 nM
CCCOC(=O)c1ccccc1N1CCN(CCCN2CC(=O)N3CCCC3C2=O)CC1 (configuration not stated) | 12 nM | –
O=C1C2CCCCN2C(=O)N1CCCCN1CCN(c2ccccc2Br)CC1 (configuration not stated) | 6.2 nM | 3.4 nM

Other lines, results leading:

Ki [1] | Ki [2] | SMILES
4430 nM | 776 nM | CC(C)C(=O)Nc1cccc(N2CCN(CCCN3C(=O)C4CCCCN4C3=O)CC2)c1 (configuration not stated)
16140 nM | 198 nM | CC(C)C(=O)Nc1cccc(N2CCN(CCCCN3CC(=O)N4CCCCC4C3=O)CC2)c1 (configuration not stated)
72 nM | 5.5 nM | O=C1C2CCCN2C(=O)CN1CCCCN1CCN(c2cccc(C(F)(F)F)c2)CC1 (configuration not stated)
811 nM | 4610 nM | CCCNC(=O)c1ccccc1N1CCN(CCCN2CC(=O)N3CCCCC3C2=O)CC1 (configuration not stated)
392 nM | 28 nM | CCCOC(=O)c1ccccc1N1CCN(CCCCN2CC(=O)N3CCCCC3C2=O)CC1 (configuration not stated)
30 nM | 15 nM | N#Cc1ccccc1N1CCN(CCCCN2CC(=O)N3CCCCC3C2=O)CC1 (configuration not stated)
231 nM | 68 nM | Nc1cccc(N2CCN(CCCCN3C(=O)C4CCCCN4C3=O)CC2)c1 (configuration not stated)
5.9 nM | 5.4 nM | O=C1C2CCCCN2C(=O)N1CCCCN1CCN(c2cccc(Br)c2)CC1 (configuration not stated)
5425 nM | 193 nM | CC(C)C(=O)Nc1cccc(N2CCN(CCCCN3C(=O)C4CCCN4C3=O)CC2)c1.Cl (configuration not stated)
27 nM | 32 nM | Cc1ccccc1N1CCN(CCCCN2CC(=O)N3CCCCC3C2=O)CC1 (configuration not stated)
339 nM | 179 nM | O=C1C2CCCCN2C(=O)CN1CCCN1CCN(c2cccc(C(F)(F)F)c2)CC1 (configuration not stated)
1440 nM | 266 nM | CC(C)C(=O)Nc1cccc(N2CCN(CCCN3CC(=O)N4CCCC4C3=O)CC2)c1 (configuration not stated)
